The results in this text go back to ChEMBL document CHEMBL4431391, “Exploration of substituted arylpiperazine-tetrazoles as promising dual norepinephrine and dopamine reuptake inhibitors” (Bioorg Med Chem, 2016).

Bounds are passed on as bounds.

Holding throughout (format): cell-based
Assay [1] has as its target Sodium-dependent serotonin transporter (Homo sapiens, UniProt P31645). In words: Inhibition of [3H]-5-hydroxytryptamine reuptake in human SERT expressed in HEK293 cells by liquid scintillation counting method.
Assay [2] addresses Sodium-dependent dopamine transporter (Homo sapiens, UniProt Q01959). In words: Inhibition of [3H]-5-dopamine reuptake in human DAT expressed in HEK293 cells by liquid scintillation counting method. A digest of the protocol:
(§1)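 HEK-293 cells grown in FBS-supplemented medium, transfected with human transporter (hDAT or hNET). Uptake of radiolabeled substrate ([3H]-DA for DAT, [3H]-NE for NET) at 20 nM was measured, with inhibition assessed as reduced uptake. Method adapted with slight modification from a literature procedure.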

Assay [3] deals with Sodium-dependent noradrenaline transporter (Homo sapiens, UniProt P23975). In words: Inhibition of [3H]-5-norepinephrine reuptake in human NET expressed in HEK293 cells by liquid scintillation counting method. A digest of the protocol:
as §1

Sodium-dependent noradrenaline transporter, sequence (P23975 whole entry): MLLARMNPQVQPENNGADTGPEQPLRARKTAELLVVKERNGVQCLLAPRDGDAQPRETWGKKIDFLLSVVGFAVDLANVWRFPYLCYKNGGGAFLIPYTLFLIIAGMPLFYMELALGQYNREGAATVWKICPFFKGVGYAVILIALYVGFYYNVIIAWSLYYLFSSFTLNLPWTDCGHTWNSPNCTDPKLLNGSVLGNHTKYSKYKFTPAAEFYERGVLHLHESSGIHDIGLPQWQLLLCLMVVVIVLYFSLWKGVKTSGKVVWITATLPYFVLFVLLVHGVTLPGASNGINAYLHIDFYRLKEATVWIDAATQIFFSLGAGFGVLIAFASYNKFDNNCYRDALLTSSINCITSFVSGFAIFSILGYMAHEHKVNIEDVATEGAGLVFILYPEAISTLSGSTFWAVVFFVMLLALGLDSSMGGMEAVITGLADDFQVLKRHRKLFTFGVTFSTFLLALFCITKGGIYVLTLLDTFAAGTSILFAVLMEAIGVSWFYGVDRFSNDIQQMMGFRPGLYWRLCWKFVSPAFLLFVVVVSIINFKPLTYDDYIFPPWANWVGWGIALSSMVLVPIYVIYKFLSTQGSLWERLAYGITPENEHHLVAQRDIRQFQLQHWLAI
Sodium-dependent dopamine transporter, sequence (Q01959 whole entry): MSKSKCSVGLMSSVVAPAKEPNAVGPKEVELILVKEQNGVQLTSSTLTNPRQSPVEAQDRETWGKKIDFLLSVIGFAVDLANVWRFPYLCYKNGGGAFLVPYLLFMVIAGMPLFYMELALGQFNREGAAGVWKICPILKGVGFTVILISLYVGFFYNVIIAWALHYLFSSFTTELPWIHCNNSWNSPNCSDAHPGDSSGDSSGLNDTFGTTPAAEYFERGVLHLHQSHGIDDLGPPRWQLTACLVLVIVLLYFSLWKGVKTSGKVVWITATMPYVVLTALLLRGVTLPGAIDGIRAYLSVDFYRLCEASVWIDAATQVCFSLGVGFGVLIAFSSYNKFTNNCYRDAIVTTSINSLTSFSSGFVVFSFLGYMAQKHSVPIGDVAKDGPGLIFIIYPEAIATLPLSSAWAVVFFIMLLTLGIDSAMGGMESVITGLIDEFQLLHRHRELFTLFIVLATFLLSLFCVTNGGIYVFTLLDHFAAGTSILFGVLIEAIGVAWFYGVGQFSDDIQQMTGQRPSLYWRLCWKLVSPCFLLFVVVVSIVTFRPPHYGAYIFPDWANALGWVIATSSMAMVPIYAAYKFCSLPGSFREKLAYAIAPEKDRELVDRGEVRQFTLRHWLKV
Sodium-dependent serotonin transporter, sequence (P31645 whole entry): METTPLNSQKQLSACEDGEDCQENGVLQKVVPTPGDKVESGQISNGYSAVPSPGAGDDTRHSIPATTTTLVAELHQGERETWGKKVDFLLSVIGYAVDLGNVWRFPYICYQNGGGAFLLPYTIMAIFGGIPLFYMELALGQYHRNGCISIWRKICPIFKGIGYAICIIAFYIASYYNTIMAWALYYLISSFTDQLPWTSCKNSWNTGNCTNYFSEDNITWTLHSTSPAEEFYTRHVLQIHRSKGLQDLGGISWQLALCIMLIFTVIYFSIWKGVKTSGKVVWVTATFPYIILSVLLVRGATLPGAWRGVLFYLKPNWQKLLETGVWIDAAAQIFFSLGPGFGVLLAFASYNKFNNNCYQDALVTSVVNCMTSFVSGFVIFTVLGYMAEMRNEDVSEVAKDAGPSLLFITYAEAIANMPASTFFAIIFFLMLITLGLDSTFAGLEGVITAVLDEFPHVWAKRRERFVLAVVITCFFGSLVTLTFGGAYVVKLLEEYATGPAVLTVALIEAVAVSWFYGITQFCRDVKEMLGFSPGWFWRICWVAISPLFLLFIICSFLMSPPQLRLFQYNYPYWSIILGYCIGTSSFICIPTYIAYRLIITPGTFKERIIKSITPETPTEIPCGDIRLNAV

`c1ccc(C(c2ccccc2)c2nnnn2CCCCN2CCN(c3ncccn3)CC2)cc1`: the IC50 (commonly the concentration at which inhibition is half-maximal) is over 10000 nM in assay [1], over 10000 nM in assay [2] and 8540 nM in assay [3].

On to `FC(F)(F)c1cccc(N2CCN(CCCn3nnnc3C(c3ccccc3)c3ccccc3)CC2)c1`, for which the figures for the IC50 in assay [2] and in assay [3] were 5580 nM and 2480 nM, respectively.

In the case of `FC(F)(F)c1ccc(N2CCN(CCCn3nnnc3C(c3ccccc3)c3ccccc3)CC2)cc1`, the IC50 in assay [2] and in assay [3] was over 10000 nM each time.

As for `Fc1ccc(C(F)(F)F)cc1N1CCN(CCCn2nnnc2C(c2ccccc2)c2ccccc2)CC1`, the values for the half-inhibitory concentration (IC50) in assay [2] and in assay [3] were 2250 nM and 1090 nM, respectively.

As to `Fc1cccc(F)c1N1CCN(CCCn2nnnc2C(c2ccccc2)c2ccccc2)CC1`, the IC50 was 820 nM in assay [2] and 510 nM in assay [3].

On to `Fc1cc(Cl)ccc1N1CCN(CCCn2nnnc2C(c2ccccc2)c2ccccc2)CC1`, for which the IC50 in assay [2] stood at 2250 nM; in assay [3] it was 1100 nM.

For `Clc1cccc(N2CCN(CCCCn3nnnc3C(c3ccccc3)c3ccccc3)CC2)c1Cl`, the IC50 was over 10000 nM in assay [1], over 10000 nM in assay [2] and 8870 nM in assay [3].

In the case of `Cc1cccc(C)c1N1CCN(CCCn2nnnc2C(c2ccccc2)c2ccccc2)CC1`, the 50% inhibitory concentration (IC50) was determined as 3720 nM in assay [2] and 1720 nM in assay [3].

On to `Clc1cccc(N2CCN(CCCn3nnnc3C(c3ccccc3)c3ccccc3)CC2)c1`, for which the IC50 in assay [2] was 4740 nM; in assay [3], 1620 nM.

Take `Fc1ccccc1N1CCN(CCCn2nnnc2C(c2ccccc2)c2ccccc2)CC1`: the values for the IC50 in assay [2] and in assay [3] were 1330 nM and 350 nM, respectively.

As for `c1ccc(C(c2ccccc2)c2nnnn2CCCN2CCN(c3ncccn3)CC2)cc1`, the figures for the half-inhibitory concentration (IC50) in assay [1], in assay [2] and in assay [3] were over 10000 nM, 1140 nM and 800 nM, respectively.

Consider `Clc1cccc(N2CCN(CCCn3nnnc3C(c3ccccc3)c3ccccc3)CC2)c1Cl`, for which the half-inhibitory concentration (IC50) was over 10000 nM in assay [1], 3040 nM in assay [2] and 1100 nM in assay [3].

`c1ccc(C(c2ccccc2)c2nnnn2CCCCN2CCN(c3ccccn3)CC2)cc1`: the values for the half-maximal inhibitory concentration (IC50) in assay [1], in assay [2] and in assay [3] were over 10000 nM, over 10000 nM and 4700 nM, respectively.

With `Clc1ccccc1N1CCN(CCCn2nnnc2C(c2ccccc2)c2ccccc2)CC1`, the results for the 50% inhibitory concentration (IC50) in assay [2] and in assay [3] were 1010 nM and 670 nM, respectively.

Turning to `Clc1ccc(N2CCN(CCCn3nnnc3C(c3ccccc3)c3ccccc3)CC2)c(Cl)c1`, the IC50 is 3590 nM in assay [2] and 2050 nM in assay [3].

Take `Clc1cccc(N2CCN(CCn3nnnc3C(c3ccccc3)c3ccccc3)CC2)c1Cl`: the IC50 in assay [1], in assay [2] and in assay [3] was over 10000 nM throughout.

Turning to `COc1ccc(N2CCN(CCCn3nnnc3C(c3ccccc3)c3ccccc3)CC2)cc1`, the concentration for half-maximal inhibition (IC50) is 3850 nM in assay [2] and 1060 nM in assay [3].

As for `Fc1ccc(N2CCN(CCCn3nnnc3C(c3ccccc3)c3ccccc3)CC2)cc1`, the IC50 amounted to 2480 nM in assay [2] and 80 nM in assay [3].

For the molecule `c1ccc(C(c2ccccc2)c2nnnn2CCCN2CCN(c3ccccn3)CC2)cc1`, the 50% inhibitory concentration (IC50) in assay [1] was over 10000 nM; in assay [2], 1430 nM; in assay [3], 920 nM.

For `Fc1cccc(N2CCN(CCCn3nnnc3C(c3ccccc3)c3ccccc3)CC2)c1`, the half-inhibitory concentration (IC50) in assay [2] is 1470 nM; in assay [3], 1890 nM.

On to `COc1ccccc1N1CCN(CCn2nnnc2C(c2ccccc2)c2ccccc2)CC1`, for which the IC50 in assay [1], in assay [2] and in assay [3] was over 10000 nM each time.

For the molecule `c1ccc(C(c2ccccc2)c2nnnn2CCN2CCN(c3ncccn3)CC2)cc1`, the IC50 in assay [1], in assay [2] and in assay [3] was over 10000 nM each time.

With `c1ccc(C(c2ccccc2)c2nnnn2CCN2CCN(c3ccccn3)CC2)cc1`, the IC50 in assay [1], in assay [2] and in assay [3] was over 10000 nM throughout.

With `COc1ccccc1N1CCN(CCCn2nnnc2C(c2ccccc2)c2ccccc2)CC1`, the IC50 in assay [1] is over 10000 nM; in assay [2], 1040 nM; in assay [3], 500 nM.

`c1ccc(C(c2ccccc2)c2nnnn2CCCN2CCN(c3ccccc3)CC2)cc1`: the IC50 in assay [2] was 1640 nM; in assay [3] it was 1450 nM.

Take `COc1ccccc1N1CCN(CCCCn2nnnc2C(c2ccccc2)c2ccccc2)CC1`: the IC50 is over 10000 nM in assay [1], over 10000 nM in assay [2] and 10000 nM in assay [3].

Turning to `Clc1ccc(N2CCN(CCCn3nnnc3C(c3ccccc3)c3ccccc3)CC2)cc1Cl`, the half-inhibitory concentration (IC50) was found to be 4200 nM in assay [2] and 4000 nM in assay [3].

Regarding `Clc1ccc(N2CCN(CCn3nnnc3C(c3ccccc3)c3ccccc3)CC2)cc1`, the 50% inhibitory concentration (IC50) in assay [1], in assay [2] and in assay [3] was over 10000 nM in each case.

Consider `Cc1ccc(N2CCN(CCCn3nnnc3C(c3ccccc3)c3ccccc3)CC2)cc1`, for which the figures for the half-maximal inhibitory concentration (IC50) in assay [2] and in assay [3] were 1420 nM and 870 nM, respectively.

Turning to `Fc1ccc(N2CCN(CCCn3nnnc3C(c3ccccc3)c3ccccc3)CC2)c(F)c1`, the values for the concentration for half-maximal inhibition (IC50) in assay [2] and in assay [3] were 2900 nM and 2160 nM, respectively.

As to `Brc1ccc(N2CCN(CCCn3nnnc3C(c3ccccc3)c3ccccc3)CC2)cc1`, the IC50 in assay [2] is 910 nM; in assay [3], 1200 nM.

`Clc1ccc(N2CCN(CCCCn3nnnc3C(c3ccccc3)c3ccccc3)CC2)cc1`: the IC50 in assay [1], in assay [2] and in assay [3] was over 10000 nM throughout.

In the case of `Clc1ccc(N2CCN(CCCn3nnnc3C(c3ccccc3)c3ccccc3)CC2)cc1`, the concentration for half-maximal inhibition (IC50) in assay [1] is over 10000 nM; in assay [2] it was 1200 nM; in assay [3], 460 nM.
